{"source": "paper PMC3134314", "about": "(ACS chemical neuroscience, 2011)", "key": {"[1]": {"system": "voltage-gated Na+ channels in CAD cells", "settings": "earlier study; cited from earlier work"}, "[2]": {"system": "voltage-gated Na+ channels in CAD cells", "test": "Recovery of Na+ channels from inactivation/block in CAD cells", "assay_type": "cell-based", "settings": "vs control", "procedure,_shortened": "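CAD cells under whole-cell clamp, test compound (100, 8.5 or 15 μM) or control. Cells were held at −120 mV and depolarized to 0 mV, for 5 s (slow inactivation) or a 10 ms prepulse. They were then returned to −120 mV for a variable recovery interval before a test step to 0 mV. Sweeps ran at 0.5 Hz for short recoveries and slower for longer ones.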"}, "[3]": {"system": "voltage-gated Na+ channels in CAD cells", "test": "Development of inhibition/slow inactivation of Na+ currents in CAD cells", "assay_type": "cell-based", "settings": "vehicle 0.52 ± 0.09"}, "[4]": {"system": "voltage-gated Na+ channels in CAD cells", "test": "Frequency", "assay_type": "cell-based", "settings": "10 Hz; for Pulse in the train at which use-dependent block was first observed: 30-pulse train", "procedure,_shortened": "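CAD cells were whole-cell clamped at −80 mV and given a train of 30 pulses (20 ms to −10 mV) at 10 Hz, with test compound (100, 8.5 or 15 μM) or control. Available current was the peak at pulse N divided by the pulse 1 peak. 5–7 cells per condition, averaged ± SEM.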"}, "[5]": {"system": "voltage-gated Na+ channels in CAD cells", "settings": "30 μM; cited from earlier work"}, "[6]": {"system": "tibial-nerve injury (TNI) mechanical hypersensitivity", "test": "Tibial-nerve injury", "assay_type": "in vivo, Sprague–Dawley rats", "settings": "rats, 10 mg/kg i.p."}, "[7]": {"system": "voltage-gated Na+ channels in CAD cells", "assay_type": "cell-based", "procedure,_shortened": "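Steady-state fast inactivation in whole-cell clamped CAD cells used a 500 ms conditioning pulse. Test compound ranged 0.3–500 μM; control was DMSO vehicle. Recordings were taken 3–4 min after break-in and compared with drug-free cells. V1/2 and k came from single Boltzmann fits of each recording, averaged as mean ± SEM. n = 7 for V1/2, n = 6 for τinact. Student's t-test vs DMSO.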"}, "[8]": {"system": "formalin-induced pain, chronic (late-phase) inflammatory pain", "test": "Formalin-induced pain model", "assay_type": "in vivo", "settings": "mouse, i.p., the lower the percent the more effective the compound"}, "[9]": {"system": "voltage-gated Na+ channels in CAD cells", "assay_type": "cell-based", "settings": "for Maximal fraction of current unavailable by depolarization: 20 mV, control 0.42 ± 0.02"}, "site 2 sodium channel": {"system": "site 2 sodium channel", "test": "Site 2 sodium channel binding", "settings": "10 μM, Cerep, data not shown"}, "E18 rat cortical neurons": {"system": "E18 rat cortical neurons", "test": "KCl-induced Ca2+ influx, Fura-2 imaging", "assay_type": "cell-based", "settings": "100 μM, 46.5 mM KCl"}}, "note": "Where “and” joins values, the source holds several entries; their conditions need not be identical. Equal entries are not always repeated. Where two headings read alike, the source gives them in different places.", "data": [{"smiles": "COC[C@@H](NC(C)=O)C(=O)NCc1ccccc1", "note": "[(R)-4, Lacosamide, reference compound]", "values": [{"measurement": "Inhibition of peak Na+ currents", "setting": "[1]", "result": "~ 40%"}, {"measurement": "Time course of recovery from the 10-ms depolarization", "setting": "[2]; 100 μM", "result": "not different from control"}, {"measurement": "Recovery kinetics after 5 s depolarization (slow inactivation induced)", "setting": "[2]; 100 μM, significant between 100–512 ms", "result": "slowed recovery kinetics"}, {"measurement": "Fraction of current available at 8 s prepulse duration", "setting": "[3]; 100 μM", "result": "0.32 ± 0.01"}, {"measurement": "Peak current lower than control at the last pulse (pulse 30)", "setting": "[4]; 100 μM", "result": "~ 9%"}, {"measurement": "Pulse in the train at which use-dependent block was first observed", "setting": "[4]; 100 μM", "result": "~19", "unit": "pulse"}, {"measurement": "Shift in V1/2 of fast inactivation", "setting": "[5]", "result": 0.7, "unit": "mV"}]}, {"smiles": "COC[C@@H](NC(C)=O)C(=O)NCc1ccc(OCc2cccc(F)c2)cc1", "note": "[(R)-7]", "values": [{"measurement": "Reversal of tactile hypersensitivity", "setting": "[6]; 14 days after TNI, 1 hour after administration", "result": "~ 90%"}, {"measurement": "Mechanical withdrawal thresholds 24 hours after injection", "setting": "[6]; four weeks after TNI, 24 hours", "result": "returned to pre-drug levels"}, {"measurement": "Time constant for inactivation (τinact)", "setting": "[7]; 0.3 μM, DMSO 1.32 ± 0.12 ms", "result": "0.73 ± 0.05", "unit": "ms"}, {"measurement": "Shift in V1/2 of fast inactivation in the hyperpolarizing direction", "setting": "[7]; 30 μM", "result": "~ 21.4 mV and 21.4 mV"}, {"measurement": "V1/2 value for fast inactivation", "setting": "[7]; 30 μM, DMSO −63.2 ± 0.9 mV", "result": "−84.6 ± 1.2", "unit": "mV"}, {"measurement": "Time course of recovery from the 10-ms depolarization", "setting": "[2]; 8.5 μM", "result": "slight slowing"}, {"measurement": "Recovery kinetics after 5 s depolarization (slow inactivation induced)", "setting": "[2]; 8.5 μM, significant between 100 ms to 2 s", "result": "slowed recovery kinetics"}, {"measurement": "Fraction of current available at 8 s prepulse duration", "setting": "[3]; 8.5 μM", "result": "0.20 ± 0.04"}, {"measurement": "Peak current lower than control at the last pulse (pulse 30)", "setting": "[4]; 8.5 μM", "result": 40, "unit": "%"}, {"measurement": "Pulse in the train at which use-dependent block was first observed", "setting": "[4]; 8.5 μM", "result": 3, "unit": "pulse"}, {"measurement": "Protection vs control, chronic (late-phase) inflammatory pain", "setting": "[8]; 15 mg/kg", "result": 44, "unit": "%"}, {"measurement": "Fraction of current available at −50 mV", "setting": "[9]; 30 μM, vs cells without drug", "result": "significantly decreased the fraction of current available"}, {"measurement": "Maximal fraction of current unavailable by depolarization", "setting": "[9]; 30 μM", "result": "0.91 ± 0.01"}]}, {"smiles": "COC[C@@H](NC(C)=O)C(=O)NCc1ccc(COc2ccccc2F)cc1", "note": "[(R)-10]", "values": [{"measurement": "Displacement, site 2 sodium channel binding", "setting": "site 2 sodium channel", "result": "31–46%"}, {"measurement": "Shift in V1/2 of fast inactivation in the hyperpolarizing direction", "setting": "[7]; 100 μM", "result": 17.6, "unit": "mV"}, {"measurement": "Fold lower IC50 for slow inactivation compared with (R)-4 (85 μM)", "setting": "[9]", "result": 16, "unit": "fold"}, {"measurement": "Maximal fraction of current unavailable by depolarization", "setting": "[9]; 100 μM", "result": "0.90 ± 0.007"}]}, {"smiles": "COC[C@@H](NC(C)=O)C(=O)NCc1ccc(-c2cccc(F)c2)cc1", "note": "[(R)-11]", "values": [{"measurement": "Displacement, site 2 sodium channel binding", "setting": "site 2 sodium channel", "result": "31–46%"}, {"measurement": "Shift in V1/2 of fast inactivation in the hyperpolarizing direction", "setting": "[7]; 30 μM", "result": 8.0, "unit": "mV"}, {"measurement": "Time course of recovery from the 10-ms depolarization", "setting": "[2]; 15 μM", "result": "not different from control"}, {"measurement": "Recovery kinetics after 5 s depolarization (slow inactivation induced)", "setting": "[2]; 15 μM, significant between 100 ms to 2 s", "result": "slowed recovery kinetics"}, {"measurement": "Fraction of current available at 8 s prepulse duration", "setting": "[3]; 15 μM", "result": "0.12 ± 0.04"}, {"measurement": "Peak current lower than control at the last pulse (pulse 30)", "setting": "[4]; 15 μM", "result": 45, "unit": "%"}, {"measurement": "Pulse in the train at which use-dependent block was first observed", "setting": "[4]; 15 μM", "result": 3, "unit": "pulse"}, {"measurement": "Protection vs control, chronic (late-phase) inflammatory pain", "setting": "[8]; 12 mg/kg", "result": 97, "unit": "%"}, {"measurement": "Maximal fraction of current unavailable by depolarization", "setting": "[9]; 30 μM", "result": "0.94 ± 0.004"}]}, {"smiles": "COC[C@H](NC(C)=O)C(=O)NCc1ccccc1", "note": "[(S)-4]", "values": [{"measurement": "Inhibition of peak Na+ currents", "setting": "[1]", "result": "no inhibition"}, {"measurement": "Inhibition of Ca2+ amplitude (KCl-induced Ca2+ influx)", "setting": "E18 rat cortical neurons", "result": "13.74 ± 1.26", "unit": "%"}]}, {"smiles": "COC[C@H](NC(C)=O)C(=O)NCc1ccc(OCc2cccc(F)c2)cc1", "note": "[(S)-7]", "values": [{"measurement": "Shift in V1/2 of fast inactivation in the hyperpolarizing direction", "setting": "[7]; 500 μM", "result": 19.9, "unit": "mV"}, {"measurement": "Fraction of current available at −50 mV", "setting": "[9]; 500 μM (highest dose)", "result": "reduced the available current but not to the extent observed with (R)-7"}, {"measurement": "Potential above which (more depolarized) slow inactivation was observed", "setting": "[9]; 5 s conditioning prepulses", "result": "> −80", "unit": "mV"}, {"measurement": "Maximal fraction of current unavailable by depolarization", "setting": "[9]; 500 μM", "result": "0.76 ± 0.02"}]}]}
